Results collected from several papers.
Protocols differ between the studies behind these lines.
PIK3CA H1047Y: Phosphatidylinositol 4,5-bisphosphate 3-kinase catalytic subunit alpha isoform (PIK3CA, Homo sapiens, UniProt P42336, H1047Y)
PIK3CA I800L: Phosphatidylinositol 4,5-bisphosphate 3-kinase catalytic subunit alpha isoform (PIK3CA, Homo sapiens, UniProt P42336, I800L)
PIK3CA H1047L: Phosphatidylinositol 4,5-bisphosphate 3-kinase catalytic subunit alpha isoform (PIK3CA, Homo sapiens, UniProt P42336, H1047L)
PIK3CA C420R: Phosphatidylinositol 4,5-bisphosphate 3-kinase catalytic subunit alpha isoform (PIK3CA, Homo sapiens, UniProt P42336, C420R)
PIK3CA E545A: Phosphatidylinositol 4,5-bisphosphate 3-kinase catalytic subunit alpha isoform (PIK3CA, Homo sapiens, UniProt P42336, E545A)
PIK3CA M1043I: Phosphatidylinositol 4,5-bisphosphate 3-kinase catalytic subunit alpha isoform (PIK3CA, Homo sapiens, UniProt P42336, M1043I)
PIK3CA E542K: Phosphatidylinositol 4,5-bisphosphate 3-kinase catalytic subunit alpha isoform (PIK3CA, Homo sapiens, UniProt P42336, E542K)
PIK3CA: Phosphatidylinositol 4,5-bisphosphate 3-kinase catalytic subunit alpha isoform (PIK3CA, Homo sapiens, UniProt P42336)
PIK3CA Q546K: Phosphatidylinositol 4,5-bisphosphate 3-kinase catalytic subunit alpha isoform (PIK3CA, Homo sapiens, UniProt P42336, Q546K)

target | test | conditions | remaining binding [%] | Structure (SMILES)
PIK3CA H1047Y | binding, competition with immobilised ligand | 1 µM | 100 | CNC(=O)[C@@H]1CC[C@@H](n2c(-c3ccc4cnccc4c3)nc3ccc(C(=O)NCc4cccc(C(N)=O)c4)cc32)C1
PIK3CA I800L | cell-free assay, competition with immobilised ligand | 5 µM | 86 | COc1ncc2cc3ccccc3nc2c1C#N
PIK3CA H1047L | binding | 1 µM | 69 | C[C@H]1CCN(c2nccc(-c3cnn4ncccc34)n2)C1
PIK3CA C420R | cell-free assay, competition with immobilised ligand | 1 µM | 93 | CO[C@@H](C)c1c(Nc2ccc([C@H](N(C)C(=O)C3CCS(=O)(=O)CC3)C(F)(F)F)cc2)cnc2cc(Cl)nn12
PIK3CA E545A | binding | 10 µM | 100 | CN1CCN(c2ccc(Nc3nccc(-c4ccccc4)n3)cc2C(F)(F)F)CC1
PIK3CA M1043I | binding, competition with immobilised ligand | 1 µM | 0 | C=CC(=O)N1CCC(C(=O)NCC(=O)N2CCN(c3nc(-c4cnc(N)nc4C(F)F)nc(N4CCOCC4)n3)CC2)CC1
PIK3CA H1047Y | binding, competition with immobilised ligand | 0.1 µM | 78 | C[C@@H](c1ccc(-n2cnc3c(N)ncnc32)cc1)N1CCc2nn(C)c(Cc3ccccc3)c2C1=O
PIK3CA H1047L | binding | 1 µM | 75 | N[C@H]1CCN(c2nccc(-c3cnn4ncccc34)n2)C1
PIK3CA C420R | binding, competition with immobilised ligand | 1 µM | 88 | O=C(c1ccc(Nc2nccc(-c3cc4ccccc4s3)n2)cc1)N1CCC(N2CCCC2)CC1
PIK3CA E542K | cell-free assay, competition with immobilised ligand | 0.1 µM | 100 | CC(C)CC(=O)N1CCc2nc(-c3ccc(Br)cc3)nc(N(C)Cc3ccccc3)c2C1
PIK3CA H1047L | binding | 1 µM | 76 | COc1ccnn2ncc(-c3ccnc(N(C)C)n3)c12
PIK3CA | cell-free assay, competition with immobilised ligand | 0.1 µM | 97 | CCN(CC)Cc1cc(Nc2ccnc3cc(Cl)ccc23)ccc1O
PIK3CA E545A | cell-free assay, competition with immobilised ligand | 1 µM | 75.4 | CC1=C(C#N)[C@@H](c2ccc3[nH]nc(C)c3c2)C(C#N)=C(c2ccc(Cl)cc2)N1
PIK3CA E542K | binding | 10 µM | 36 | CN1CCN(c2ccc(Nc3nccc(-c4cccc([N+](=O)[O-])c4)n3)cc2C(F)(F)F)CC1
PIK3CA Q546K | binding, competition with immobilised ligand | 1 µM | 97 | Cc1cnc(Nc2ccc(C(=O)N3CCC(N4CCCC4)CC3)cc2)nc1-c1cc2ccccc2s1
PIK3CA I800L | binding, competition with immobilised ligand | 1 µM | 81 | O=C(Nc1c[nH]nc1C(=O)NC1CCNCC1)c1cc(F)cc(F)c1
PIK3CA E545A | binding | 1 µM | 100 | CN(C)c1nccc(-c2cnn3ncccc23)n1
PIK3CA I800L | binding, competition with immobilised ligand | 1 µM | 97 | O=C(c1ccc(Nc2ncc(Cl)c(-c3cc4ccccc4s3)n2)cc1)N1CCC(N2CCCC2)CC1
PIK3CA Q546K | binding, competition with immobilised ligand | 1 µM | 100 | COc1cnc(Nc2cccc(S(N)(=O)=O)c2)nc1N1CCN(c2ccccc2)C(=O)C1

target | test | conditions | remaining binding [%] | Structure (SMILES)
PIK3CA E542K | binding, competition with immobilised ligand | 1 µM | 78 | O=C(NCC1CCOCC1)c1n[nH]cc1NC(=O)c1c(F)cccc1F
PIK3CA Q546K | binding | 1 µM | 63 | c1cnn2ncc(-c3ccnc(N4CCC45COC5)n3)c2c1
Phosphatidylinositol 4,5-bisphosphate 3-kinase catalytic subunit alpha isoform (PIK3CA, Homo sapiens, UniProt P42336, E545K) | binding, competition with immobilised ligand | 1 µM | 71 | O=C(NCCCN1CCOCC1)c1ccc(Nc2ncc(Cl)c(-c3ccc(Cl)s3)n2)cc1
PIK3CA C420R | binding, competition with immobilised ligand | 1 µM | 95 | COc1cnc(Nc2cccc(S(N)(=O)=O)c2)nc1N1CCN(c2ccccc2)CC1
PIK3CA E542K | binding, competition with immobilised ligand | 10 µM | 88 | c1cncc(-c2cccc(Nc3nccc(NC4CCCCC4)n3)c2)c1
PIK3CA Q546K | binding | 1 µM | 42 | CC1CCCN1c1nccc(-c2cnn3ncccc23)n1 (stereo not shown)
PIK3CA M1043I | binding, competition with immobilised ligand | 1 µM | 100 | CCN1CCN(Cc2ccc(C(=O)Nc3ccc(C)c(Oc4ccc5c(c4)CC(=O)N5)c3)cc2C(F)(F)F)CC1
PIK3CA E545A | binding | 1 µM | 100 | CN(CCCC(F)(F)F)c1nccc(-c2cnn3ncccc23)n1
PIK3CA I800L | cell-free assay, competition with immobilised ligand | 1 µM | 81 | CNCc1ccccc1-c1csc([C@H](C)Nc2nc(C)nc3cc(OC)c(OC)cc23)c1
PIK3CA I800L | binding, competition with immobilised ligand | 1 µM | 92 | O=C(c1ccc(Nc2ncc(Cl)c(-c3ccc(Cl)s3)n2)cc1)N1CCC(N2CCCC2)CC1
PIK3CA | cell-free assay, competition with immobilised ligand | 1 µM | 79 | O=C1CCc2cc(Nc3cc(OC4CCOCC4)c([N+](=O)[O-])cc3Cl)ccc2N1
PIK3CA H1047Y | binding | 1 µM | 100 | CN(C)c1ncc(F)c(-c2cnn3ncccc23)n1
PIK3CA C420R | cell-free assay, competition with immobilised ligand | 1 µM | 93 | C[C@H](NC(=O)c1cnc2n1[C@](C)(Cc1ccc(C#N)cc1)C(=O)N2c1cc(Cl)c(F)c(Cl)c1)C(=O)NC1(c2ccccn2)CC1
PIK3CA M1043I | binding, competition with immobilised ligand | 1 µM | 80 | O=C(NCCCN1CCOCC1)c1ccc(Nc2nccc(-c3cc4ccccc4s3)n2)cc1
PIK3CA M1043I | cell-free assay, competition with immobilised ligand | 1 µM | 100 | O=C(O)c1cc(-c2ccc(C3CCNCC3)cc2)c2ccc(-c3ccc(C(F)(F)F)cc3)cc2c1
PIK3CA C420R | binding, competition with immobilised ligand | 1 µM | 86 | Nc1ncc2c(n1)-c1c([nH]c3ccc(C#CC4CC4)cc13)CCCC2
PIK3CA | cell-free assay, competition with immobilised ligand | 0.1 µM | 98 | CS(=O)(=O)CCNCc1ccc(-c2ccc3ncnc(Nc4ccc(OCc5cccc(F)c5)c(Cl)c4)c3c2)o1
PIK3CA Q546K | cell-free assay, competition with immobilised ligand | 1 µM | 66 | CS(=O)(=O)c1cc(C2(NC(=O)c3cncc4c3cnn4-c3ccc(F)cc3)CC2)ccn1
